Data from ChEMBL document CHEMBL1153486, “Discovery of a class of potent gap-junction modifiers as novel antiarrhythmic agents” (Bioorg Med Chem Lett, 2009).
Activity calls are given as the source filed them. No cut-off for these calls is given here.

Tests used:
[1] = Stability in rat plasma after 3 hrs; type: ADME, cell-free; conditions: read-out: Stability
How it was run: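 Rat plasma incubation for 3 h; stability reported as percent of compound remaining.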

Mus musculus [2] = experiment: Antiarrhythmic activity in calcium chloride-induced mouse arrhythmia model assessed as prolongation of time to conduct cardiac block at 10 pmol/kg, iv relative to control; type: functional, Heart
How it was run: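 Mice received an intravenous infusion of CaCl2 after IV test compound. The read-out was time to cardiac conduction block, expressed as percent increase over control. Values are means of at least three experiments with standard deviation.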

[3] = Half life in CD1 mouse at 1.6 mg/kg, iv; type: ADME, organism-based; parameters: dose 1.6 mg/kg, route intravenous; conditions: in vivo
How it was run: (§1)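 CD-1 mice were dosed IV at a nominal 1 mg/kg (actual 0.77 mg/kg or 1.6 mg/kg for some compounds) and PO at 5 mg/kg. Parameters were derived from mean drug concentration, N = 3 animals/time point.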

[4] = Tmax in CD1 mouse at 5 mg/kg, po; conditions: in vivo
[5] = Tmax in dog at 7.8 mg/kg, po; type: ADME, organism-based, Canis lupus familiaris; parameters: dose 7.8 mg/kg, route oral; conditions: in vivo
Mus musculus [6] = experiment: AUC in CD1 mouse at 5 mg/kg, po; conditions: in vivo
Mus musculus [7] = experiment: Antiarrhythmic activity in calcium chloride-induced mouse arrhythmia model assessed as prolongation of time to conduct cardiac block at 1 to 30 mg/kg, po relative to control; type: functional, organism-based; conditions: Heart
How it was run: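 Compounds were given orally at 1–30 mg/kg to mice, which then received an intravenous CaCl2 infusion. The read-out was prolongation of time to conduction block versus control.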

[8] = biological target: Voltage-gated inwardly rectifying potassium channel KCNH2 (Homo sapiens, UniProt Q12809); experiment: Inhibition of human ERG
Sequence of Voltage-gated inwardly rectifying potassium channel KCNH2 (Q12809 whole entry): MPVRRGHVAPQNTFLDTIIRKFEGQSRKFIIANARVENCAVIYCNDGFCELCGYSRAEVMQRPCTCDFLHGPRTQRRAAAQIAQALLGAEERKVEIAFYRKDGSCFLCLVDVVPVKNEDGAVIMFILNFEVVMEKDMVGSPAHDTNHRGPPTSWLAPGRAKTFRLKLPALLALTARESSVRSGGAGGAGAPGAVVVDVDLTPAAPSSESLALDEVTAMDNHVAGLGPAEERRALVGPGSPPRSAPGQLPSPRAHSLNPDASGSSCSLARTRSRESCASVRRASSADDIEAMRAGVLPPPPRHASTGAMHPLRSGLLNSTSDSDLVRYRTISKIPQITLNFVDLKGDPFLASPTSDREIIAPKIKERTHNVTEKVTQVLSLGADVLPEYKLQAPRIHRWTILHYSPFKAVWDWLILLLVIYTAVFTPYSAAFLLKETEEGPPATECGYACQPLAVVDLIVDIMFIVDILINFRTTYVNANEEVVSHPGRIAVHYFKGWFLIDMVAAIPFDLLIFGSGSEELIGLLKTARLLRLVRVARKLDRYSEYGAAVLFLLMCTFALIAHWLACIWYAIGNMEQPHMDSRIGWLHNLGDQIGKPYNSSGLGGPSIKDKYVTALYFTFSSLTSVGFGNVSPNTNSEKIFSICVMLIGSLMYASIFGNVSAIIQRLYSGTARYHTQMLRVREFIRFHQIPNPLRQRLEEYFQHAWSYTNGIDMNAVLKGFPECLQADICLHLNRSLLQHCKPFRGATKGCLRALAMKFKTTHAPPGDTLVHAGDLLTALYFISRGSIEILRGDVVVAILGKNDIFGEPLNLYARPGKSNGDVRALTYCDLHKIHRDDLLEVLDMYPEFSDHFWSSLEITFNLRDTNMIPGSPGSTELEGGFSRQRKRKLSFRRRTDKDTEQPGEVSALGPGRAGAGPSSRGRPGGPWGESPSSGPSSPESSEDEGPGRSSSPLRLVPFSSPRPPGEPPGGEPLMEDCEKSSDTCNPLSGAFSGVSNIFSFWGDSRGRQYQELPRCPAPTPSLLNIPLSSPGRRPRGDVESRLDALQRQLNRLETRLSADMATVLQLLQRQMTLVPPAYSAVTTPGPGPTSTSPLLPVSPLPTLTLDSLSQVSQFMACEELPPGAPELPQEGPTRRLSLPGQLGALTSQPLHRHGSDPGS

[9] = AUC in dog at 7.8 mg/kg, po; type: ADME, organism-based, Canis lupus familiaris; parameters: dose 7.8 mg/kg, route oral; conditions: plasma
How it was run: (§2)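 Dogs were dosed IV at 1 mg/kg and PO at 5 mg/kg; one compound was given 2.3 mg/kg IV and 7.8 mg/kg oral. Values are means of at least three animals, or two animals where no SD is given.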

[10] = Half life in dog at 7.8 mg/kg, po; type: ADME, organism-based, Canis lupus familiaris; parameters: dose 7.8 mg/kg, route oral; conditions: in vivo; how it was run: as §2
[11] = Half life in dog at 2.3 mg/kg, iv; type: ADME, organism-based, Canis lupus familiaris; parameters: dose 2.3 mg/kg, route intravenous; conditions: in vivo; how it was run: as §2
[12] = Oral bioavailability in dog at 7.8 mg/kg; type: ADME, organism-based, Canis lupus familiaris; conditions: in vivo; how it was run: as §2
[13] = Metabolic stability in human liver microsomes assessed as half life; type: ADME, Microsome
Mus musculus [14] = experiment: Oral bioavailability in CD1 mouse at 1.6 mg/kg; type: ADME, organism-based; conditions: in vivo
[15] = Volume of distribution at steady state in dog at 2.3 mg/kg, iv; type: ADME, organism-based, Canis lupus familiaris; parameters: dose 2.3 mg/kg, route intravenous; conditions: in vivo, read-out: Vdss; how it was run: as §2
[16] = Cmax in dog at 7.8 mg/kg, po; type: ADME, organism-based, Canis lupus familiaris; parameters: dose 7.8 mg/kg, route oral; conditions: in vivo; how it was run: as §2
[17] = Clearance in dog at 2.3 mg/kg, iv; type: ADME, organism-based, Canis lupus familiaris; parameters: dose 2.3 mg/kg, route intravenous; conditions: in vivo; how it was run: as §2
[18] = Metabolic stability in rat liver microsomes assessed as half life; type: ADME, Microsome
[19] = Cmax in CD1 mouse at 5 mg/kg, po; conditions: in vivo
[20] = Half life in CD1 mouse at 5 mg/kg, po; conditions: in vivo
[21] = Volume of distribution at steady state in CD1 mouse at 1.6 mg/kg, iv; type: ADME, organism-based; parameters: dose 1.6 mg/kg, route intravenous; conditions: in vivo, read-out: Vdss; how it was run: as §1
[22] = Inhibition of CYP450; type: ADME
[23] = Tmax in CD1 mouse at 5 mg/kg, po; type: ADME, organism-based; parameters: dose 5 mg/kg, route oral; conditions: in vivo; how it was run: as §1
[24] = Clearance in CD1 mouse at 1 mg/kg, iv; type: ADME, organism-based; parameters: dose 1 mg/kg, route intravenous; conditions: in vivo; how it was run: as §1
[25] = AUC in CD1 mouse at 5 mg/kg, po; type: ADME, organism-based; parameters: dose 5 mg/kg, route oral; conditions: plasma; how it was run: as §1
[26] = Half life in CD1 mouse at 1 mg/kg, iv; type: ADME, organism-based; parameters: dose 1 mg/kg, route intravenous; conditions: in vivo; how it was run: as §1
[27] = Half life in CD1 mouse at 5 mg/kg, po; type: ADME, organism-based; parameters: dose 5 mg/kg, route oral; conditions: in vivo; how it was run: as §1
[28] = Oral bioavailability in CD1 mouse at 5 mg/kg; type: ADME, organism-based; conditions: in vivo; how it was run: as §1
[29] = Volume of distribution at steady state in CD1 mouse at 1 mg/kg, iv; type: ADME, organism-based; parameters: dose 1 mg/kg, route intravenous; conditions: in vivo, read-out: Vdss; how it was run: as §1
[30] = Cmax in CD1 mouse at 5 mg/kg, po; type: ADME, organism-based; parameters: dose 5 mg/kg, route oral; conditions: in vivo; how it was run: as §1

Molecule `NCC(=O)N1C[C@H](NC(=O)c2ccccc2)C[C@H]1C(=O)NC1CCCC1` has a remaining at 3 h [1] of 90% and an Activity (Mus musculus [2]) of 110.6%.
Molecule `NCC(=O)N1C[C@H](NC(=O)c2ccccc2)C[C@H]1C(=O)NC1CCOCC1` has a remaining at 3 h [1] of 81% and an Activity (Mus musculus [2]) of 99.4%.
For `COC(=O)[C@@H]1C[C@@H](NC(=O)c2ccccc2)CN1C(=O)CNC(=O)OC(C)(C)C`, the remaining at 3 h [1] was 0% and the Activity (Mus musculus [2]) was 166.3%.
Work on `NCC(=O)N1C[C@H](NC(=O)c2ccccc2)C[C@H]1C(=O)N[C@@H]1CCOC1` yielded a remaining at 3 h [1] of 100% and an Activity (Mus musculus [2]) of 143.5%.
Molecule `O=CNCC(=O)N1C[C@H](NC(=O)c2ccccc2)C[C@H]1C(=O)O` has a half-life [3] of 0.4 h, a Tmax [4] of 0.25 h and a Tmax [5] of 1.4 h. The AUC (Mus musculus [6]) was 144 ng·h/mL, the Activity (Mus musculus [7]) was “Active” and the Activity [8] was “Not Active”. For the same molecule, the AUC [9] was 3820 ng·h/mL, the remaining at 3 h [1] was 100% and the half-life [10] was 6.2 h. The half-life [11] was 1.5 h, the bioavailability [12] was 13% and the half-life [13] was greater than 0.5 h. For the same molecule, the F (Mus musculus [14]) was 2%, the Vd [15] was 0.4 L/kg and the Cmax [16] was 737 ng/mL. The clearance [17] was 5 mL/min/kg, the half-life [18] was greater than 0.5 h and the Cmax [19] was 89 ng/mL. The half-life [20] was 1.4 h, the Vd [21] was 0.2 L/kg and the Activity [22] was “Not Active”. It also gave an Activity (Mus musculus [2]) of 170.4%.
Molecule `NCC(=O)N1C[C@H](NC(=O)c2ccccc2)C[C@H]1C(N)=O` has a remaining at 3 h [1] of 27% and an Activity (Mus musculus [2]) of 193.2%.
For `CC(C)(C)OC(=O)NCC(=O)N1C[C@H](NC(=O)c2ccccc2)C[C@H]1C(=O)O`, the remaining at 3 h [1] was 100% and the Activity (Mus musculus [2]) was 156.2%.
For `CNCC(=O)N1C[C@H](NC(=O)c2ccccc2)C[C@H]1C(=O)O`, the remaining at 3 h [1] was 100% and the Activity (Mus musculus [2]) was 120.7%.
In the case of `NCC(=O)N1C[C@H](NC(=O)c2ccccc2)C[C@H]1C(=O)NC1CC1`, the Activity (Mus musculus [7]) was “Active”, the Activity [8] was “Not Active” and the Tmax [23] was 0.25 h. For the same molecule, the clearance [24] was 20 mL/min/kg, the AUC [25] was 305 ng·h/mL and the remaining at 3 h [1] was 96%. It also gave a half-life [26] of 2.1 h, a half-life [27] of 1.2 h and a half-life [13] greater than 0.5 h. It also gave a bioavailability [28] of 7%, a Vd [29] of 0.6 L/kg and a half-life [18] greater than 0.5 h. The Cmax [30] was 87 ng/mL, the Activity [22] was “Not Active” and the Activity (Mus musculus [2]) was 196%.
